Measurements: ChEMBL document CHEMBL3576822 (J Med Chem, 2015)
The source made the active and inactive calls. The rule behind the calls is not given here. Residues, ends and D or L forms follow the SMILES beside them.

Experiments:
[1] = target: T1, Neuropeptide Y receptor type 1 (Homo sapiens) (UniProt P25929); experiment: Agonist activity at human neuropeptide Y Y1 receptor expressed in COS-7 cells cotransfected with chimeric Gi/q protein assessed as inositol phosphate accumulation at 1 uM after 2 hrs by anion exchange chromatography; assay type: functional, cell-based
T1 sequence (whole entry): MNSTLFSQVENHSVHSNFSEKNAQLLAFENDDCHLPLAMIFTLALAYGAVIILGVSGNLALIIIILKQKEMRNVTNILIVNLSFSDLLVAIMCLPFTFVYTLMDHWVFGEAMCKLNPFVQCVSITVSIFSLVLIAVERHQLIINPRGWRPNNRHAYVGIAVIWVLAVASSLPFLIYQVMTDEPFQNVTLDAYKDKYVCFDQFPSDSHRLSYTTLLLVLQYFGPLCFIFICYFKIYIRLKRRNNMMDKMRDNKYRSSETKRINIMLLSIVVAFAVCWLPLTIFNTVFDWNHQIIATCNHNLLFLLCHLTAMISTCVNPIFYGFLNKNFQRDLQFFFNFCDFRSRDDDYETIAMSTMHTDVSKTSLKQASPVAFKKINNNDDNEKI
Outline: (§1)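 COS-7 cells stably co-expressing the corresponding human Y receptor plus a chimeric Gi/q protein; single high concentration tested in inositol phosphate accumulation; response as % of NPY response at each receptor; SEM over two biological replicates.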

[2] = target: T2, Neuropeptide Y receptor type 2 (Homo sapiens, UniProt P49146); experiment: Agonist activity at human neuropeptide Y Y2 receptor expressed in COS-7 cells cotransfected with chimeric Gi/q protein assessed as inositol phosphate accumulation after 2 hrs by anion exchange chromatography; assay type: functional, cell-based
T2 sequence (P49146 whole entry): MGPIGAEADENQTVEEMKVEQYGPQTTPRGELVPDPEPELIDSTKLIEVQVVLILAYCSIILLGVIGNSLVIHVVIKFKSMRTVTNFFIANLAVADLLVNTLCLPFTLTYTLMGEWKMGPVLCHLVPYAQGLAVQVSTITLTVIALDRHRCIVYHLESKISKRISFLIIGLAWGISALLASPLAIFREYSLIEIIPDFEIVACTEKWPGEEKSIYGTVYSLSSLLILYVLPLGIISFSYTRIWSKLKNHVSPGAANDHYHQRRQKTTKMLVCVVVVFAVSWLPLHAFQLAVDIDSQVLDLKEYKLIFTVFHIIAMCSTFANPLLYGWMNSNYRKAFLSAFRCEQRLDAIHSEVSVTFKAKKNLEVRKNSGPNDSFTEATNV
Outline: (§2)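 Inositol phosphate turnover in COS-7 cells stably co-expressing human Y2 receptor and chimeric Gi/q protein; concentration-response curves, responses as % of maximum Y2 activity; SEM over two biological replicates.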

[3] = target: T3, Neuropeptide Y receptor type 5 (Homo sapiens) (UniProt Q15761); experiment: Agonist activity at human neuropeptide Y Y5 receptor expressed in COS-7 cells cotransfected with chimeric Gi/q protein assessed as inositol phosphate accumulation at 1 uM after 2 hrs by anion exchange chromatography; assay type: functional, cell-based; outline: as §1
T3 sequence (whole entry): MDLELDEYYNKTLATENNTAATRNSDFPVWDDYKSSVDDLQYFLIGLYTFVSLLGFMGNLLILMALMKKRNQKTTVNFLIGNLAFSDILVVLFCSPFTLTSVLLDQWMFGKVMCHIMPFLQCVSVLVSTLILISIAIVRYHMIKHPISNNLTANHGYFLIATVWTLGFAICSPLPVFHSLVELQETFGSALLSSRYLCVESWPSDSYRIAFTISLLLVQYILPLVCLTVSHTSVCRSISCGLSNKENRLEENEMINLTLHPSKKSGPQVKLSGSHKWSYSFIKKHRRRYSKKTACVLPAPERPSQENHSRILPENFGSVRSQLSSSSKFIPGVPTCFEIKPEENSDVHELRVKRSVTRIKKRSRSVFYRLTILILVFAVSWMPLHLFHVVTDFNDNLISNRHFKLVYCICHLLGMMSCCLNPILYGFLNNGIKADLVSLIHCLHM

Mus musculus [4] = experiment: Effect on body weight in diet-induced obese C57BL/6JRj mouse at 500 nM/kg, sc; assay type: functional, organism-based
Outline: (§3)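 Freely fed diet-induced obese mice, saline control group; single acute dose, SC at 500 nM/kg or IP at 50, 100 or 250 nM/kg; cumulative food intake and body weight recorded.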

[5] = target: T4, Growth hormone secretagogue receptor type 1 (Homo sapiens, UniProt Q92847); experiment: Displacement of [125I]ghrelin from human eYFP-fused ghrelin receptor expressed in COS7 cells after 75 mins by competitive receptor binding assay; assay type: cell-based, COS-7
T4 sequence (Q92847 whole entry, the tested form may be a part): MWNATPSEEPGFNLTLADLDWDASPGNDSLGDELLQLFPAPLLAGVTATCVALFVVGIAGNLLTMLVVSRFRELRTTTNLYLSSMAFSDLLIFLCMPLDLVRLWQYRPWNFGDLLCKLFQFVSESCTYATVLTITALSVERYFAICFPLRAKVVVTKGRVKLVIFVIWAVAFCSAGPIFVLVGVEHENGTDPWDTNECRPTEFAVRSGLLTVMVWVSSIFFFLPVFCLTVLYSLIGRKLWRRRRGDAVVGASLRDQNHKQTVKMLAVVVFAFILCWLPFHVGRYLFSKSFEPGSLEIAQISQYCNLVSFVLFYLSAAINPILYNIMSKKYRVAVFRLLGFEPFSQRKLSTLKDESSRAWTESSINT

Mus musculus [6] = experiment: Effect on food intake in diet-induced obese C57BL/6JRj mouse at 100 nM/kg, ip administered daily for 10 days; assay type: functional, organism-based
Outline: (§4)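 Freely fed diet-induced obese mice randomized to groups, saline as control; daily IP injection at 100 nM/kg for 10 days; cumulative food intake and body weight tracked in parallel; drug-by-time interaction analysed by repeated-measures ANOVA.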

[7] = target: Neuropeptide Y receptor type 4 (Homo sapiens) (UniProt P50391); experiment: Agonist activity at human neuropeptide Y Y4 receptor expressed in COS-7 cells cotransfected with chimeric Gi/q protein assessed as inositol phosphate accumulation at 1 uM after 2 hrs by anion exchange chromatography; assay type: functional, cell-based; outline: as §1
Neuropeptide Y receptor type 4 (Homo sapiens), sequence (P50391 whole entry): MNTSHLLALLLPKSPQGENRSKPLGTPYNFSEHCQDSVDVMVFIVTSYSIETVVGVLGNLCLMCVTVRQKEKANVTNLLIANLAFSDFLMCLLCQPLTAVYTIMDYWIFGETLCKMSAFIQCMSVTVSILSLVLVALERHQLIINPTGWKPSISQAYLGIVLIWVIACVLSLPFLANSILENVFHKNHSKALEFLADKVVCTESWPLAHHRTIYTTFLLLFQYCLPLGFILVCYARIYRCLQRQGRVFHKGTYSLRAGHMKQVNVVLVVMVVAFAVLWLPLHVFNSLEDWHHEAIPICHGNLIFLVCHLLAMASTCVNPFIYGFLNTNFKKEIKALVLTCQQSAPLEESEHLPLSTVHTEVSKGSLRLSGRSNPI

[8] = target: T4, Growth hormone secretagogue receptor type 1; experiment: Inverse agonist activity at human GHSR1a receptor expressed in COS-7 cells assessed as inositol phosphate accumulation after 2 hrs by anion exchange chromatography; assay type: functional, cell-based
[9] = target: T4, Growth hormone secretagogue receptor type 1; experiment: Inverse agonist activity at human GHSR1a receptor expressed in COS-7 cells assessed as inositol phosphate accumulation after 2 hrs by anion exchange chromatography relative to control; assay type: functional, cell-based
[10] = target: T5, Neuropeptide Y receptor type 2 (Homo sapiens) (UniProt P49146); experiment: Agonist activity at human neuropeptide Y Y2 receptor expressed in COS-7 cells cotransfected with chimeric Gi/q protein assessed as inositol phosphate accumulation after 2 hrs by anion exchange chromatography relative to control; assay type: functional, cell-based; outline: as §2
T5 sequence (whole entry): T2 sequence (P49146 whole entry)

Mus musculus [11] = experiment: Decrease in food intake in diet-induced obese C57BL/6JRj mouse at 0.25 nM/h, sc administered via osmotic minipumps daily for 14 days; assay type: functional, organism-based
Mus musculus [12] = experiment: Effect on body weight in diet-induced obese C57BL/6JRj mouse at 100 nM/kg, ip administered daily for 10 days; assay type: functional, organism-based; outline: as §4
Mus musculus [13] = experiment: Effect on food intake in diet-induced obese C57BL/6JRj mouse at 500 nM/kg, sc; assay type: functional, organism-based; outline: as §3
[14] = target: T2, Neuropeptide Y receptor type 2; experiment: Displacement of [125I]PYY from human neuropeptide Y Y2 receptor expressed in HEK293 cells cotransfected with eYFP fusion protein after 2 hrs by competitive receptor binding assay; assay type: cell-based
Outline: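 Competitive binding against 125I-PYY in HEK-293 cells stably expressing human Y2 receptor; concentration-response curves.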

Mus musculus [15] = experiment: Effect on body weight in diet-induced obese C57BL/6JRj mouse at 50 to 250 nM/kg, ip; assay type: functional, organism-based; outline: as §3
Mus musculus [16] = experiment: Effect on food intake in diet-induced obese C57BL/6JRj mouse at 50 to 250 nM/kg, ip; assay type: functional, organism-based; outline: as §3
Mus musculus [17] = experiment: Effect on body weight in diet-induced obese C57BL/6JRj mouse at 0.25 nM/h, sc administered via osmotic minipumps daily for 14 days; assay type: functional, organism-based

Efficacy [1] | EC50 [2] | Efficacy [3] | IC50 [5] | Efficacy [7] | EC50 [8] | Efficacy [9] | Efficacy [10] | IC50 [14] | Compound | Activity (Mus musculus [4]) | Activity (Mus musculus [6]) | inhibition (Mus musculus [11]) | Activity (Mus musculus [12]) | Activity (Mus musculus [13]) | Activity (Mus musculus [15]) | Activity (Mus musculus [16]) | Activity (Mus musculus [17])
< 25% | 3.2 nM | 33% | 97.1 nM | < 25% | 41.7 nM | 82% | 84% | 61.4 nM | CC(=O)NC(CNC(=O)CCC(=O)N[C@@H](CCCCN)C(=O)N[C@H](Cc1cccc2ccccc12)C(=O)N[C@@H](Cc1ccccc1)C(=O)N[C@H](Cc1c[nH]c2ccccc12)C(=O)N[C@@H](CC(C)C)C(=O)N[C@@H](CC(C)C)C(N)=O)C(=O)N[C@@H](CC(C)C)C(=O)N[C@@H](CCCNC(=N)N)C(=O)N[C@@H](Cc1cnc[nH]1)C(=O)N[C@@H](Cc1ccc(O)cc1)C(=O)N[C@@H](CC(C)C)C(=O)N[C@@H](CC(N)=O)C(=O)N[C@@H](CC(C)C)C(=O)N[C@@H](CC(C)C)C(=O)N[C@H](C(=O)N[C@@H](CCCNC(=N)N)C(=O)N[C@@H](CCC(N)=O)C(=O)N[C@@H](CCCNC(=N)N)C(=O)N[C@@H](Cc1ccc(O)cc1)C(N)=O)[C@@H](C)O (stereo not given in full) | inactive | inactive | Active | inactive | inactive | inactive | inactive | inactive
 |  |  |  |  |  |  |  |  | CC(=O)N[C@@H](CC(C)C)C(=O)N[C@@H](CCCNC(=N)N)C(=O)N[C@@H](Cc1cnc[nH]1)C(=O)N[C@@H](Cc1ccc(O)cc1)C(=O)N[C@@H](CC(C)C)C(=O)N[C@@H](CC(N)=O)C(=O)N[C@@H](CC(C)C)C(=O)N[C@@H](CC(C)C)C(=O)N[C@H](C(=O)N[C@@H](CCCNC(=N)N)C(=O)N[C@@H](CCC(N)=O)C(=O)N[C@@H](CCCNC(=N)N)C(=O)N[C@@H](Cc1ccc(O)cc1)C(N)=O)[C@@H](C)O (Ac-LRHYLNLLTRQRY-NH2) | inactive |  | inactive |  | inactive | inactive | inactive | 
> 66% | 1.7 nM | > 56% | 126 nM | 46% | 99.9 nM | 88% | 86% | 14.7 nM | CC(=O)N[C@@H](CCCCNC(=O)CCNC(=O)[C@H](CCC(N)=O)NC(=O)[C@H](CC(C)C)NC(=O)[C@@H](Cc1c[nH]c2ccccc12)NC(=O)[C@H](Cc1ccccc1)NC(=O)[C@@H](Cc1cccc2ccccc12)NC(=O)[C@@H](N)CCCCN)C(=O)N[C@@H](CC(C)C)C(=O)N[C@@H](CCCNC(=N)N)C(=O)N[C@@H](Cc1cnc[nH]1)C(=O)N[C@@H](Cc1ccc(O)cc1)C(=O)N[C@@H](CC(C)C)C(=O)N[C@@H](CC(N)=O)C(=O)N[C@@H](CC(C)C)C(=O)N[C@@H](CC(C)C)C(=O)N[C@H](C(=O)N[C@@H](CCCNC(=N)N)C(=O)N[C@@H](CCC(N)=O)C(=O)N[C@@H](CCCNC(=N)N)C(=O)N[C@@H](Cc1ccc(O)cc1)C(N)=O)[C@@H](C)O |  |  |  |  |  |  |  | 
> 66% | 3.9 nM | > 56% | 78.2 nM | 35% | 88.3 nM | 85% | 84% | 9 nM | CC(=O)N[C@@H](CCCCNC(=O)CCCCCNC(=O)[C@H](CCC(N)=O)NC(=O)[C@H](CC(C)C)NC(=O)[C@@H](Cc1c[nH]c2ccccc12)NC(=O)[C@H](Cc1ccccc1)NC(=O)[C@@H](Cc1cccc2ccccc12)NC(=O)[C@@H](N)CCCCN)C(=O)N[C@@H](CC(C)C)C(=O)N[C@@H](CCCNC(=N)N)C(=O)N[C@@H](Cc1cnc[nH]1)C(=O)N[C@@H](Cc1ccc(O)cc1)C(=O)N[C@@H](CC(C)C)C(=O)N[C@@H](CC(N)=O)C(=O)N[C@@H](CC(C)C)C(=O)N[C@@H](CC(C)C)C(=O)N[C@H](C(=O)N[C@@H](CCCNC(=N)N)C(=O)N[C@@H](CCC(N)=O)C(=O)N[C@@H](CCCNC(=N)N)C(=O)N[C@@H](Cc1ccc(O)cc1)C(N)=O)[C@@H](C)O |  |  |  |  |  |  |  | 
